Results: ChEMBL document CHEMBL1629492 (Eur J Med Chem, 2010)

Columns and labels:
[1] = target: T1, Alpha-1B adrenergic receptor (Rattus norvegicus, UniProt P15823); assay: Antagonist activity at Alpha-1B adrenoceptor in Wistar rat spleen assessed as phenylephrine induced contractions after 30 mins; format: functional, tissue-based; conditions: read-out: pA2 (converted)
T1 sequence (P15823 whole entry): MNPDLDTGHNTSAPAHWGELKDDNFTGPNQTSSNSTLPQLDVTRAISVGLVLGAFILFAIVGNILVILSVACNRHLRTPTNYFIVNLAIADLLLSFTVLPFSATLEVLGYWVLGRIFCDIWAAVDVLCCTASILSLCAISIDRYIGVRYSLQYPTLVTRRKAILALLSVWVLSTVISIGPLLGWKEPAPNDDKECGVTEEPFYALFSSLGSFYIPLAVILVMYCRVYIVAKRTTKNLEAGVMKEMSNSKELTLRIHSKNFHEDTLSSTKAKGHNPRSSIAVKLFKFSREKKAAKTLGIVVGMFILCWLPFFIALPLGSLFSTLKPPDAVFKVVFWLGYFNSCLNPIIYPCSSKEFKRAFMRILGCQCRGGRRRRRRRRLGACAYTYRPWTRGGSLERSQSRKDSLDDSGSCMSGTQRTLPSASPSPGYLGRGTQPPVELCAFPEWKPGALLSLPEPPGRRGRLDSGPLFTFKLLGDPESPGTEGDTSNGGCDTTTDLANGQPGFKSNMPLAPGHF
Method in brief: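 Spleen strips from male Wistar rats (275–300 g) were set up in a 20 mL bath of physiological salt solution (pH 7.4, 37 °C, 95% O2/5% CO2) under 1 g tension and equilibrated 2 h. Two cumulative phenylephrine curves were run, each followed by 30 min washing, then 30 min incubation with vehicle or antagonist before a third curve. Values are Schild pA2, or pKB where slopes were nonparallel; 4–6 experiments.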

[2] = target: T2, Alpha-1A adrenergic receptor (Rattus norvegicus) (UniProt P43140); assay: Antagonist activity at alpha1A adrenoceptor in Wistar rat vas deferens assessed as noradrenaline induced contractions after 30 mins; format: functional, tissue-based
T2 sequence (whole entry): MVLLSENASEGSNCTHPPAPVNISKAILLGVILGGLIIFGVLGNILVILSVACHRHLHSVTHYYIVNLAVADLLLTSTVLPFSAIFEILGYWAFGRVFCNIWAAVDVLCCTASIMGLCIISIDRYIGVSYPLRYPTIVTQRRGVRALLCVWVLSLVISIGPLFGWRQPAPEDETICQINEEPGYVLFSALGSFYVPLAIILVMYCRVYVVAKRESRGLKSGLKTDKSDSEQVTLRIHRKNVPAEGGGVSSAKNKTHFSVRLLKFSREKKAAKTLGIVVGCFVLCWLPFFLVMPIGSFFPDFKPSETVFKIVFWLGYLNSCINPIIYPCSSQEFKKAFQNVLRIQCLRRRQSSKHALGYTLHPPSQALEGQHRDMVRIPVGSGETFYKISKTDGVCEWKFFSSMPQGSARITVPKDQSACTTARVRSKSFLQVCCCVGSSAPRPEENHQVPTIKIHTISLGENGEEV
Method in brief: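 Prostatic portions (2 cm) of vas deferens from male Wistar rats (275–300 g) were held under 0.35 g tension in Tyrode solution at 37 °C with cocaine present. Tissues were equilibrated 45 min, primed twice with noradrenaline, then given a cumulative isotonic noradrenaline curve.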

[3] = target: T3, Alpha-1D adrenergic receptor (Rattus norvegicus) (UniProt P23944); conditions: Wistar, Thoracic aorta
T3 sequence (whole entry): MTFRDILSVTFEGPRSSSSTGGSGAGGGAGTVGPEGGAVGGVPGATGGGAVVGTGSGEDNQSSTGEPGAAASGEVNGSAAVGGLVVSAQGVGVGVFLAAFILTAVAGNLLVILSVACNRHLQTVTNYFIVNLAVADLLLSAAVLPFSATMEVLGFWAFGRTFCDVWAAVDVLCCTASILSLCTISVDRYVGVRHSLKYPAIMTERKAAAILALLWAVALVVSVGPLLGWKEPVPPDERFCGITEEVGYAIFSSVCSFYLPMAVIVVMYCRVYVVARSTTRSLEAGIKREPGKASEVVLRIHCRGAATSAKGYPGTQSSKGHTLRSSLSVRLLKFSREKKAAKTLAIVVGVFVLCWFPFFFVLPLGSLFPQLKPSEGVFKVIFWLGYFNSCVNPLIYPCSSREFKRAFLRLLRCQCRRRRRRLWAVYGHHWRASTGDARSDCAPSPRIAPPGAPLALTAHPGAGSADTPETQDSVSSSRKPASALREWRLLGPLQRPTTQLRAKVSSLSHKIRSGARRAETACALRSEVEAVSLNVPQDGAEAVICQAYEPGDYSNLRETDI

Structure (SMILES)	Kb [1] [µM]	pKb [2]	pKb [3]
COc1ccc(C[C@@H](C)NCCOc2ccccc2OCC(F)(F)F)cc1S(N)(=O)=O	0.0011	–	–
COc1ccc(C[C@@H](C)NCCOc2ccccc2OC(C)C)cc1S(N)(=O)=O	–	9.66	–
COc1ccc(C[C@@H](C)NC[C@H]2Oc3ccccc3O[C@H]2C)cc1S(N)(=O)=O	0.0309	–	–
COc1ccc(C[C@@H](C)NCCOc2ccccc2OCc2ccccc2)cc1S(N)(=O)=O	–	9.66	9.2
